Measurements published in ChEMBL document CHEMBL2331191, “Design and synthesis of novel 1,2,3-triazole-dithiocarbamate hybrids as potential anticancer agents” (Eur J Med Chem, 2013).

Experiments:
MGC-803 [1] = assay: Cell cycle arrest in human MGC803 cells assessed as accumulation at G0/G1 phase at 0.25 umol/L after 24 hrs by propidium iodide staining-based flow cytometric analysis (reference value: 43.68%); assay type: functional
MGC-803 [2] = assay: Cell cycle arrest in human MGC803 cells assessed as accumulation at G2/M phase at 1 umol/L after 12 hrs by propidium iodide staining-based flow cytometric analysis (reference value: 17.59%); assay type: functional
MGC-803 [3] = assay: Cell cycle arrest in human MGC803 cells assessed as accumulation at G2/M phase at 0.5 umol/L after 12 hrs by propidium iodide staining-based flow cytometric analysis (reference value: 17.59%); assay type: functional
MGC-803 [4] = assay: Cell cycle arrest in human MGC803 cells assessed as accumulation at G2/M phase at 0.25 umol/L after 12 hrs by propidium iodide staining-based flow cytometric analysis (reference value: 17.59%); assay type: functional
MGC-803 [5] = assay: Cell cycle arrest in human MGC803 cells assessed as accumulation at S phase at 1 umol/L after 12 hrs by propidium iodide staining-based flow cytometric analysis (reference value: 41.43%); assay type: functional
MGC-803 [6] = assay: Cell cycle arrest in human MGC803 cells assessed as accumulation at S phase at 0.5 umol/L after 12 hrs by propidium iodide staining-based flow cytometric analysis (reference value: 41.43%); assay type: functional
MGC-803 [7] = assay: Cell cycle arrest in human MGC803 cells assessed as accumulation at S phase at 0.25 umol/L after 12 hrs by propidium iodide staining-based flow cytometric analysis (reference value: 41.43%); assay type: functional
MGC-803 [8] = assay: Cell cycle arrest in human MGC803 cells assessed as accumulation at G0/G1 phase at 1 umol/L after 12 hrs by propidium iodide staining-based flow cytometric analysis (reference value: 39.17%); assay type: functional
MGC-803 [9] = assay: Cell cycle arrest in human MGC803 cells assessed as accumulation at G0/G1 phase at 0.5 umol/L after 12 hrs by propidium iodide staining-based flow cytometric analysis (reference value: 39.17%); assay type: functional
MGC-803 [10] = assay: Cell cycle arrest in human MGC803 cells assessed as accumulation at G0/G1 phase at 0.25 umol/L after 12 hrs by propidium iodide staining-based flow cytometric analysis (reference value: 39.17%); assay type: functional
MGC-803 [11] = assay: Induction of apoptosis in human MGC803 cells after 12 hrs by annexin-V-FITC/propidium iodide staining-based flow cytometric analysis; assay type: functional, cell-based
Method in brief: (§1)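 MGC-803 cells were plated at 5.0×10^4 cells/mL, held 12 h at 37 °C, then given complete medium (blank) or compound at 0, 0.25, 0.5 or 1.0 µmol/L for 12 h. Quadrants: live (annexin−/PI−), early apoptotic (annexin+/PI−), late apoptotic (annexin+/PI+), damaged (annexin−/PI+).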

MGC-803 [12] = assay: Induction of apoptosis in human MGC803 cells assessed as live cells at 1 umol/L after 12 hrs by annexin-V-FITC/propidium iodide staining-based flow cytometric analysis (reference value: 88.9%); assay type: functional; method in brief: as §1
MGC-803 [13] = assay: Induction of apoptosis in human MGC803 cells assessed as live cells at 0.5 umol/L after 12 hrs by annexin-V-FITC/propidium iodide staining-based flow cytometric analysis (reference value: 88.9%); assay type: functional; method in brief: as §1
MGC-803 [14] = assay: Induction of apoptosis in human MGC803 cells assessed as live cells at 0.25 umol/L after 12 hrs by annexin-V-FITC/propidium iodide staining-based flow cytometric analysis (reference value: 88.9%); assay type: functional; method in brief: as §1
MGC-803 [15] = assay: Induction of apoptosis in human MGC803 cells assessed as damaged cells at 1 umol/L after 12 hrs by annexin-V-FITC/propidium iodide staining-based flow cytometric analysis (reference value: 1.9%); assay type: functional; method in brief: as §1
MGC-803 [16] = assay: Induction of apoptosis in human MGC803 cells assessed as damaged cells at 0.5 umol/L after 12 hrs by annexin-V-FITC/propidium iodide staining-based flow cytometric analysis (reference value: 1.9%); assay type: functional; method in brief: as §1
MGC-803 [17] = assay: Induction of apoptosis in human MGC803 cells assessed as damaged cells at 0.25 umol/L after 12 hrs by annexin-V-FITC/propidium iodide staining-based flow cytometric analysis (reference value: 1.9%); assay type: functional; method in brief: as §1
MGC-803 [18] = assay: Induction of apoptosis in human MGC803 cells assessed as early apoptotic cells at 1 umol/L after 12 hrs by annexin-V-FITC/propidium iodide staining-based flow cytometric analysis (reference value: 3.7%); assay type: functional; method in brief: as §1
MGC-803 [19] = assay: Induction of apoptosis in human MGC803 cells assessed as early apoptotic cells at 0.5 umol/L after 12 hrs by annexin-V-FITC/propidium iodide staining-based flow cytometric analysis (reference value: 3.7%); assay type: functional; method in brief: as §1
MGC-803 [20] = assay: Induction of apoptosis in human MGC803 cells assessed as early apoptotic cells at 0.25 umol/L after 12 hrs by annexin-V-FITC/propidium iodide staining-based flow cytometric analysis (reference value: 3.7%); assay type: functional; method in brief: as §1
MGC-803 [21] = assay: Induction of apoptosis in human MGC803 cells assessed as late apoptotic cells at 1 umol/L after 12 hrs by annexin-V-FITC/propidium iodide staining-based flow cytometric analysis (reference value: 5.5%); assay type: functional; method in brief: as §1
MGC-803 [22] = assay: Induction of apoptosis in human MGC803 cells assessed as late apoptotic cells at 0.5 umol/L after 12 hrs by annexin-V-FITC/propidium iodide staining-based flow cytometric analysis (reference value: 5.5%); assay type: functional; method in brief: as §1
MGC-803 [23] = assay: Induction of apoptosis in human MGC803 cells assessed as late apoptotic cells at 0.25 umol/L after 12 hrs by annexin-V-FITC/propidium iodide staining-based flow cytometric analysis (reference value: 5.5%); assay type: functional; method in brief: as §1
MGC-803 [24] = assay: Ratio of 5-fluorouracil IC50 to compound IC50 for growth inhibition of human MGC803 cells; assay type: functional
Method in brief: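 The IC50 ratio uses MGC-803 values from the 72 h MTT assay: cells seeded at 5×10^3 per well, compound exposure 72 h, MTT 4 h at 37 °C, A570 read after DMSO solubilization. Triplicate wells, three experiments. IC50 values were taken from dose–response curves, with 5-fluorouracil as the reference.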

[25] = Cytotoxicity against human EC109 cells assessed as growth inhibition after 72 hrs by MTT assay; assay type: functional, cell-based; conditions: ECa-109, 72 h
Method in brief: (§2)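 Exponentially growing cells were seeded at 5×10^3 per well and held 24 h at 37 °C. Medium was then replaced with fresh medium containing a range of concentrations, and cells were exposed for 72 h. MTT (5 mg/mL) was added for 4 h at 37 °C, formazan was dissolved in DMSO and A570 was read. Triplicate wells per concentration, three experiments. IC50 was taken from dose–response curves of inhibition ratio.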

PC-3 = assay: Cytotoxicity against human PC3 cells assessed as growth inhibition after 72 hrs by MTT assay; assay type: functional, cell-based; conditions: PC-3, 72 h; method in brief: as §2
MCF7 = assay: Cytotoxicity against human MCF7 cells assessed as growth inhibition after 72 hrs by MTT assay; assay type: functional, cell-based; conditions: MCF7, 72 h; method in brief: as §2
MGC-803 [26] = assay: Cytotoxicity against human MGC803 cells assessed as growth inhibition after 72 hrs by MTT assay; assay type: functional, cell-based; conditions: MGC-803, 72 h; method in brief: as §2
MGC-803 [27] = assay: Cell cycle arrest in human MGC803 cells assessed as accumulation at G2/M phase at 0.25 to 1 umol/L by propidium iodide staining-based flow cytometric analysis; assay type: functional; conditions: TDE = time-dependent effect
MGC-803 [28] = assay: Cell cycle arrest in human MGC803 cells assessed as accumulation at G2/M phase after 12 to 24 hrs by propidium iodide staining-based flow cytometric analysis; assay type: functional
MGC-803 [29] = assay: Cell cycle arrest in human MGC803 cells assessed as accumulation at G2/M phase at 1 umol/L after 24 hrs by propidium iodide staining-based flow cytometric analysis (reference value: 15.12%); assay type: functional
MGC-803 [30] = assay: Cell cycle arrest in human MGC803 cells assessed as accumulation at G2/M phase at 0.5 umol/L after 24 hrs by propidium iodide staining-based flow cytometric analysis (reference value: 15.12%); assay type: functional
MGC-803 [31] = assay: Cell cycle arrest in human MGC803 cells assessed as accumulation at G2/M phase at 0.25 umol/L after 24 hrs by propidium iodide staining-based flow cytometric analysis (reference value: 15.12%); assay type: functional
MGC-803 [32] = assay: Cell cycle arrest in human MGC803 cells assessed as accumulation at S phase at 1 umol/L after 24 hrs by propidium iodide staining-based flow cytometric analysis (reference value: 39.56%); assay type: functional
MGC-803 [33] = assay: Cell cycle arrest in human MGC803 cells assessed as accumulation at S phase at 0.5 umol/L after 24 hrs by propidium iodide staining-based flow cytometric analysis (reference value: 39.56%); assay type: functional
MGC-803 [34] = assay: Cell cycle arrest in human MGC803 cells assessed as accumulation at S phase at 0.25 umol/L after 24 hrs by propidium iodide staining-based flow cytometric analysis (reference value: 39.56%); assay type: functional
MGC-803 [35] = assay: Cell cycle arrest in human MGC803 cells assessed as accumulation at G0/G1 phase at 1 umol/L after 24 hrs by propidium iodide staining-based flow cytometric analysis (reference value: 43.68%); assay type: functional
MGC-803 [36] = assay: Cell cycle arrest in human MGC803 cells assessed as accumulation at G0/G1 phase at 0.5 umol/L after 24 hrs by propidium iodide staining-based flow cytometric analysis (reference value: 43.68%); assay type: functional

## CC(C)(C)OC(=O)N1CCN(C(=S)SCc2cn(Cc3ccccc3Cl)nn2)CC1
MGC-803 [1]
  Activity: 27.21%
MGC-803 [2]
  Activity: 64.1%
MGC-803 [3]
  Activity: 34.29%
MGC-803 [4]
  Activity: 22.2%
MGC-803 [5]
  Activity: 30.36%
MGC-803 [6]
  Activity: 36.01%
MGC-803 [7]
  Activity: 39.06%
MGC-803 [8]
  Activity: 11.95%
MGC-803 [9]
  Activity: 30.04%
MGC-803 [10]
  Activity: 38.7%
MGC-803 [11]
  Activity: Dose-dependent effect
MGC-803 [12]
  Activity: 54.6%
MGC-803 [13]
  Activity: 74.1%
MGC-803 [14]
  Activity: 84.8%
MGC-803 [15]
  Activity: 2.3%
MGC-803 [16]
  Activity: 2.9%
MGC-803 [17]
  Activity: 1.9%
MGC-803 [18]
  Activity: 35.1%
MGC-803 [19]
  Activity: 14.6%
MGC-803 [20]
  Activity: 7.7%
MGC-803 [21]
  Activity: 8.1%
MGC-803 [22]
  Activity: 8.4%
MGC-803 [23]
  Activity: 5.5%
MGC-803 [24]
  Ratio IC50: 14
[25]
  IC50: 11.9 µM
PC-3
  IC50: 12.5 µM
MCF7
  IC50: 6.09 µM
MGC-803 [26]
  IC50: 0.49 µM
MGC-803 [27]
  Activity: tde
MGC-803 [28]
  Activity: Dose-dependent effect
MGC-803 [29]
  Activity: 80.05%
MGC-803 [30]
  Activity: 68.1%
MGC-803 [31]
  Activity: 38.75%
MGC-803 [32]
  Activity: 10.67%
MGC-803 [33]
  Activity: 14.81%
MGC-803 [34]
  Activity: 34.35%
MGC-803 [35]
  Activity: 1.62%
MGC-803 [36]
  Activity: 9.13%
